Peptide text beside a SMILES is read from it. * marks the point of attachment. Hydrocinnamoyl = O=C(CCc1ccccc1)*; Morpholide = C1CN(*)CCO1
Species: Rattus norvegicus
Assay: Inhibition of rat recombinant Rab geranylgeranyltransferase at 100 uM in presence of canine Rab7 and rat REP1 NBD-FPP based continuous fluorimetric assay
How it was run: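 Continuous fluorometric assay in 96/384-well format: 3 μM Rab7, 3 μM REP1, 9 μM NBD-FPP and 400 nM RabGGTase, with or without inhibitor. […] IC50 was calculated from three independent measurements.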

Q: With `CCC(C)OC(=O)[C@H](CCC(N)=O)NC(=O)[C@H](Cc1ccccc1)NC(=O)[C@@H](C)NC(=O)CCc1ccccc1` (stereo not given in full) as the compound, how does the inhibition read?
A: 83%

Q: Which inhibition does the source give for `CCCCCCCCCCCCCC(=O)OC[C@H](NC(=O)[C@@H]1CCCN1C(=O)[C@H](CCC(N)=O)NC(=O)c1coc(-c2ccccc2)n1)C(=O)O` here?
A: 36%

Q: `O=C(N[C@@H](Cc1ccc(O)cc1)C(=O)N[C@@H](Cc1ccc(O)cc1)C(=O)N[C@@H](Cc1ccc(O)cc1)C(=O)OCCCl)c1ccc(F)cc1F` was tested. Which inhibition did it give?
A: 71%

Q: `CC[C@H](C)[C@H](NC(=O)c1ccc(-c2ccccc2)cc1)C(=O)N[C@@H](C(=O)N[C@@H](CCC(N)=O)C(N)=O)C(C)C` was tested. Which inhibition did it give?
A: 89%

Q: Which inhibition does the source give for `CCCCCCCCCCCC(=O)N[C@@H](Cc1c[nH]cn1)C(=O)N[C@@H](Cc1c[nH]cn1)C(=O)N[C@@H](Cc1ccc(O)cc1)C(=O)NCCCn1ccnc1` here?
A: 124%

Q: For `CC(C)C[C@H](NC(=O)[C@H](COC(C)(C)C)NC(=O)[C@H](Cc1ccccc1)NC(=O)/C=C/c1ccc(F)cc1)C(=O)O`, which inhibition is on record?
A: 103%

Q: Which inhibition does the source give for `O=C(CNC(=O)[C@H](Cc1ccc(O)cc1)NC(=O)c1ccc(F)cc1)N[C@@H](Cc1ccc(O)cc1)C(=O)OCCCl` here?
A: 55%

Q: With `C=CCCCOC(=O)[C@H](CCC(N)=O)NC(=O)[C@H](C)NC(=O)[C@@H](NC(=O)c1ccc(-c2ccccc2)cc1)[C@@H](C)O` as the compound, how does the inhibition read?
A: 89%

Q: Which inhibition does the source give for `CC(C)CCNC(=O)[C@H](Cc1ccccc1)NC(=O)[C@H](CC(C)C)NC(=O)[C@@H]1CCCN1C(=O)/C=C/c1ccccc1` here?
A: 104%

Q: For `CCC/C=C\c1ccccc1/C=C/C(=O)N[C@H](Cc1ccc(O)cc1)C(=O)N(C)[C@@H](Cc1ccc(OC)cc1)C(=O)N(C)[C@@H](Cc1ccccc1)C(=O)OCc1cnc(C)s1`, which inhibition is on record?
A: 97%

Q: For `CCCCCCCCCCCC(=O)N[C@@H](Cc1ccc(O)cc1)C(=O)N[C@@H](Cc1c[nH]cn1)C(=O)N[C@@H](Cc1ccc(O)cc1)C(=O)Nc1ccccc1N`, which inhibition is on record?
A: 42%

Q: Which inhibition does the source give for `CC(C)CCNC(=O)[C@H](Cc1ccccc1)NC(=O)CNC(=O)[C@@H]1CCCN1C(=O)/C=C/c1ccccc1` here?
A: 80%

Q: How did the inhibition turn out when `CC[C@H](C)[C@H](NC(=O)c1ccc(-c2ccccc2)cc1)C(=O)N[C@@H](C(=O)N[C@@H](CCC(N)=O)C(=O)N(C)OC)C(C)C` was run?
A: 109%

Q: How did the inhibition turn out when `CCCCCCCCCCC(=O)N[C@@H](Cc1ccc(O)cc1)C(=O)N[C@@H](Cc1c[nH]cn1)C(=O)N[C@@H](Cc1c[nH]cn1)C(=O)Nc1ccccn1` was run?
A: 64%

Q: For `C[C@@H](NC(=O)CCc1ccccc1)C(=O)N[C@@H](Cc1ccccc1)C(=O)N[C@@H](CCC(=O)O)C(=O)Nc1cccc(Br)n1`, which inhibition is on record?
A: 100%

Q: Which inhibition does the source give for `O=C(CNC(=O)[C@@H]1CCCN1C(=O)c1coc(-c2ccccc2)n1)N[C@@H](Cc1c[nH]cn1)C(=O)Nc1ccc(F)cc1F` here?
A: 87%

Q: `C=CCCCOC(=O)[C@H](CCC(N)=O)NC(=O)[C@H](Cc1ccccc1)NC(=O)[C@H](C)NC(=O)CCc1ccccc1` was tested. Which inhibition did it give?
A: 75%

Q: For `CC[C@H](C)[C@H](NC(=O)c1ccc(-c2ccccc2)cc1)C(=O)N[C@@H](C(=O)N[C@@H](CCC(N)=O)C(=O)Nc1cccc(Br)n1)C(C)C`, which inhibition is on record?
A: 106%

Q: `CON(C)C(=O)[C@H](CCC(N)=O)NC(=O)[C@H](Cc1ccccc1)NC(=O)[C@H](C)NC(=O)CCc1ccccc1` was tested. Which inhibition did it give?
A: 112%

Q: How did the inhibition turn out when `COC(=O)[C@H](CCC(=O)O)NC(=O)[C@H](C)NC(=O)[C@@H](NC(=O)c1ccc(-c2ccccc2)cc1)[C@@H](C)O` was run?
A: 101%

Q: For `O=C(CCc1ccccc1)N[C@@H](CO)C(=O)N[C@@H](Cc1ccccc1)C(=O)N[C@@H](CO)C(=O)N1CCOCC1` (Hydrocinnamoyl-Ser-Phe-Ser-Morpholide), which inhibition is on record?
A: 94%

Q: Which inhibition does the source give for `CC(C)C[C@H](NC(=O)[C@H](COC(C)(C)C)NC(=O)[C@H](Cc1ccccc1)NC(=O)CCc1ccccc1)C(N)=O` here?
A: 96%

Q: With `NCCCC[C@H](NC(=O)CCc1ccccc1)C(=O)N[C@@H](Cc1c[nH]cn1)C(=O)N[C@@H](CO)C(=O)NCc1cccc(F)c1` as the compound, how does the inhibition read?
A: 96%

Q: How did the inhibition turn out when `CCCCCCCCCCC(=O)N[C@@H](Cc1c[nH]cn1)C(=O)N[C@@H](Cc1ccccc1)C(=O)N[C@@H](Cc1ccc(O)cc1)C(=O)OCCN` was run?
A: 61%

Q: `CCCCCCCCCCC(=O)N[C@@H](Cc1ccc(O)cc1)C(=O)N[C@@H](Cc1c[nH]cn1)C(=O)N[C@@H](Cc1c[nH]cn1)C(=O)NCCCn1ccnc1` was tested. Which inhibition did it give?
A: 59%

— ChEMBL document CHEMBL1153722, “Design, synthesis, and characterization of peptide-based rab geranylgeranyl transferase inhibitors” (J Med Chem, 2009)
